Like-named read-outs stand apart in the source and are kept apart here.
What was measured:
[1] = Arbor Acres broilers, ref Liu et al., 2018; cited from earlier work
chicken BCRP = conditions: ref Zhang et al., 2018; cited from earlier work
[2] = Pharmacokinetic study of orally administered florfenicol in chicken; format: in vivo; conditions: female, HY-Line Brown, plasma, po, 20 mg/kg
BCRP = assay: Mitoxantrone accumulation assay; format: cell-based, chicken
How it was run: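 Hepatocytes isolated from livers of 14-day-old Arbor Acres broiler embryos, grown in M199 with transferrin, penicillin and streptomycin (37°C, 5% CO2). Exposed 24 h to CXR agonist alone or with BCRP inhibitor; untreated cells served as negative control. All wells then loaded with mitoxantrone 1 h, trypsinized, washed 3× PBS. Intracellular fluorescence read by flow cytometry at 633 nm excitation. At least 3 independent experiments, mean ± SD.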

[3] = ref Anadon et al., 2008; cited from earlier work
ABCG2 mRNA [4] = assay: RT-PCR analysis of ABCG2 mRNA in chicken primary hepatocytes; format: cell-based; conditions: hepatocytes transfected with siCXR, 500 µM metyrapone 24 h
How it was run: (§1)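 Primary broiler-embryo hepatocytes grown to 70% confluency in 6-well plates. Transfected 24 h with CXR-targeting or scrambled control siRNA, then exposed to CXR agonist 24 h. Total RNA extracted with TRIzol and reverse-transcribed. Target mRNA quantified by SYBR Green real-time PCR against β-actin, 2^−ΔΔCt method. Three independent experiments, mean ± SD.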

BCRP protein [5] = assay: Western blot analysis of BCRP protein expression in chicken primary hepatocytes; format: cell-based
How it was run: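 Primary hepatocytes exposed 24 h to a range of CXR agonist concentrations, or siRNA-knocked-down first (CXR-targeting vs scrambled) and then agonist-treated 24 h. Lysed in RIPA, protein by BCA, separated on 5–12% SDS-PAGE, transferred to PVDF. Blocked with 5% milk 1 h. Probed overnight at 4°C with anti-BCRP 1:500 and anti-β-tubulin 1:5,000, then secondary 1:4,000 1 h at 37°C. ECL detection; densitometry normalized to β-tubulin.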

ABCG2 mRNA [6] = assay: RT-PCR analysis of ABCG2 mRNA in tissues of chickens treated with metyrapone; format: in vivo; conditions: metyrapone single oral 150 mg per chicken, 24 h
How it was run: (§2)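 Twelve third-week-old chickens of similar weight in two groups of 6: untreated, or a single oral CXR agonist dose of 150 mg per chicken. Killed by CO2 asphyxiation 24 h later. Tissues snap-frozen and stored −70°C. RNA extracted with TRIzol and reverse-transcribed. mRNA quantified by SYBR Green real-time PCR with β-actin reference, 2^−ΔΔCt. Mean ± SD.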

BCRP protein [7] = format: in vivo; conditions: metyrapone single oral 150 mg per chicken, 24 h
How it was run: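 Third-week-old chickens (6 per group), untreated or given a single oral CXR agonist dose of 150 mg per chicken, killed by CO2 24 h later. Tissues snap-frozen. Protein extracted with RIPA and quantified by BCA. Separated by 5–12% SDS-PAGE, blotted to PVDF. Probed with anti-BCRP 1:500 and anti-β-tubulin 1:5,000 overnight at 4°C. ECL detection; densitometry normalized to β-tubulin.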

CYP2H1 mRNA [8] = assay: RT-PCR analysis of CYP2H1 mRNA in chicken primary hepatocytes; format: cell-based; conditions: 500 µM metyrapone 24 h
How it was run: as §1

CYP2H1 mRNA [9] = assay: RT-PCR analysis of CYP2H1 mRNA in tissues of chickens treated with metyrapone; format: in vivo; conditions: metyrapone single oral 150 mg per chicken, 24 h
How it was run: as §2

CS(=O)(=O)c1ccc([C@@H](O)[C@@H](CF)NC(=O)C(Cl)Cl)cc1 [Florfenicol, florfenicol]
Absorption upon coadministration of gefitinib (a BCRP inhibitor) [1]: more extensively absorbed
Transport by chicken BCRP (chicken BCRP): actively transported
Vd/F [2]: 0.24 ± 0.05 L/kg
half-life [2]: 2.13 ± 0.45 h

COc1ccc2c3c([nH]c2c1)[C@H](CC(C)C)N1C(=O)[C@H](CCC(=O)OC(C)(C)C)NC(=O)[C@@H]1C3 [Ko143]
Effect on metyrapone-induced mitoxantrone efflux activity (BCRP; cotreatment of Ko143 with 500 µM metyrapone): reversed

CC1(C)S[C@@H]2[C@H](NC(=O)[C@H](N)c3ccccc3)C(=O)N2[C@H]1C(=O)O [ampicillin]
Transport by chicken BCRP (chicken BCRP): actively transported

CCN1CCN(c2cc3c(cc2F)c(=O)c(C(=O)O)cn3C2CC2)CC1 [enrofloxacin]
Transport by chicken BCRP (chicken BCRP): actively transported

CS(=O)(=O)c1ccc([C@@H](O)[C@H](N)CF)cc1 [florfenicol amine]
Eliminated by renal excretion as metabolite florfenicol amine [3]: 25%

CC(C)(C(=O)c1cccnc1)c1cccnc1 [metyrapone, Metyrapone]
Induction of ABCG2 at the mRNA level by metyrapone after knockdown of CXR (ABCG2 mRNA [4]): 0.7 fold
Induction of ABCG2 at the protein level by metyrapone after knockdown of CXR (BCRP protein [5]; hepatocytes transfected with siCXR, 500 µM metyrapone 24 h): 0.7 fold
BCRP protein expression, fold vs negative control cells (BCRP protein [5]; increasing concentrations of metyrapone, 24 h, chicken primary hepatocytes): up to 2.8 fold
ABCG2 mRNA expression increase (ABCG2 mRNA [6]; duodenum): 1.8 fold
Effect on expression of ABCG2 (ABCG2 mRNA [6]; ileum): did not influence
ABCG2 mRNA expression increase (ABCG2 mRNA [6]; jejunum): 1.6 fold
ABCG2 mRNA expression increase (ABCG2 mRNA [6]; kidney): 2.2 fold
ABCG2 mRNA expression increase (ABCG2 mRNA [6]; liver): 2.1 fold
BCRP protein expression increase (BCRP protein [7]; duodenum): 1.4 fold
BCRP protein expression increase (BCRP protein [7]; jejunum): 1.3 fold
BCRP protein expression increase (BCRP protein [7]; kidney): 1.6 fold
BCRP protein expression increase (BCRP protein [7]; liver): 1.6 fold
Induction of CYP2H1 mRNA upon metyrapone treatment, CXR expression vector (CYP2H1 mRNA [8]; hepatocytes transfected with CXR expression vector): 5.1 fold
Induction of CYP2H1 mRNA by metyrapone after knockdown of CXR (CYP2H1 mRNA [8]; hepatocytes transfected with siCXR): 0.5 fold
Intracellular mitoxantrone fluorescence lower than in untreated cells (BCRP; 500 µM metyrapone pretreatment 24 h, 5 µM mitoxantrone 1 h, P < 0.01): 33%
CYP2H1 mRNA expression increase (CYP2H1 mRNA [9]; duodenum): 5.6 fold
Effect on expression of CYP2H1 (CYP2H1 mRNA [9]; ileum): did not influence
CYP2H1 mRNA expression increase (CYP2H1 mRNA [9]; jejunum): 1.7 fold
CYP2H1 mRNA expression increase (CYP2H1 mRNA [9]; kidney): 8 fold
CYP2H1 mRNA expression increase (CYP2H1 mRNA [9]; liver): 3.6 fold

CC[C@H]1OC(=O)C[C@@H](O)[C@H](C)[C@@H](O[C@@H]2O[C@H](C)[C@@H](O)[C@H](N(C)C)[C@H]2O)[C@@H](CCN2C[C@H](C)C[C@H](C)C2)C[C@@H](C)C(=O)/C=C/C(C)=C/[C@@H]1CO[C@@H]1O[C@H](C)[C@@H](O)[C@@H](OC)[C@H]1OC [tilmicosin]
Transport by chicken BCRP (chicken BCRP): actively transported

— article PMC9673116 (Poultry Science, 2022)
